For 14 compounds, IC50 and inhibition results are on record in ChEMBL document CHEMBL1641436, “Synthesis of sugar-amino acid-nucleosides as potential glycosyltransferase inhibitors” (Bioorg Med Chem, 2011).

Usually IC50 stands for the concentration that inhibits the measured activity by half. A higher IC50 goes with weaker potency. For orientation: inhibition means how much of the control response was suppressed. Low readings indicate little suppression, high ones strong suppression.

The target of one assay is T1, Galactofuranosyltransferase GlfT2 (Mycobacterium tuberculosis, UniProt O53585).
T1 sequence (O53585 whole entry): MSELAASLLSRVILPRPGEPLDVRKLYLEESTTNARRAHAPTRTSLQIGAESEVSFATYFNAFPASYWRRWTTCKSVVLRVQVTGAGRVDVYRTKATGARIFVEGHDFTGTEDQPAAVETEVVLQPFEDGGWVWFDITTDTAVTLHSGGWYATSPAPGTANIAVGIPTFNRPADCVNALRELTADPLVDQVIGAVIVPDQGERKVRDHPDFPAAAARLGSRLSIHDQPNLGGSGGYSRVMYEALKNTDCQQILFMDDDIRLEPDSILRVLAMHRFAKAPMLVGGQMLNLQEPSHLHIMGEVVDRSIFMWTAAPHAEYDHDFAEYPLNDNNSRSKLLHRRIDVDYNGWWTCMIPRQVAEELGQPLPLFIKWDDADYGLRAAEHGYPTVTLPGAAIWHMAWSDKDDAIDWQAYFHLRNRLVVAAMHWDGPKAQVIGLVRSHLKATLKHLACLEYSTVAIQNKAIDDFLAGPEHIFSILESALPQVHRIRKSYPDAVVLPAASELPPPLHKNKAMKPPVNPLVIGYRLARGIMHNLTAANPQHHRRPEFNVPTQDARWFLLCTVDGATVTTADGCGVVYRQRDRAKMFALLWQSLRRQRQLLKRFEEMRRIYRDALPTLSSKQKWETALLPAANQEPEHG
Briefly: Inhibition of Mycobacterium tuberculosis GIFT2 at pH7.6 by spectrophotometric assay.
`O=C(C[C@H]1O[C@H](CO)[C@H](O)[C@H](O)[C@H]1O)N[C@@H](Cc1cnc[nH]1)C(=O)NC[C@H]1O[C@@H](n2ccc(=O)[nH]c2=O)[C@H](O)[C@@H]1O` registered an IC50 of 332 µM.

A further assay deals with T2, Galactofuranosyltransferase GlfT2 (Mycobacterium tuberculosis) (UniProt O53585).
T2 sequence (whole entry): T1 sequence (O53585 whole entry)
Briefly: Inhibition of Mycobacterium tuberculosis GIFT2 at 4 mM at pH7.6 by spectrophotometric assay. The essentials: (§1)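 Coupled PK/LDH spectrophotometric assay of GlfT2. Mix contained 100 mM MOPS pH 7.6, 50 mM KCl, 20 mM MgCl2, 1.1 mM NADH, 3.5 mM PEP, 3.75 U PK and 16.8 U LDH, with β-D-Galf-(1→5)-β-D-Galf-(1→6)-β-D-Galf-octyl as acceptor. Diluted GlfT2 was added to start the reaction at 37 °C, with A340 read every 10–15 s. Closest duplicate velocities were blank-corrected and expressed as % of mean control.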
In the case of `NC(=O)CC[C@H](NC(=O)C[C@H]1O[C@H](CO)[C@H](O)[C@H](O)[C@H]1O)C(=O)NC[C@H]1O[C@@H](n2ccc(=O)[nH]c2=O)[C@H](O)[C@@H]1O`, the inhibition was less than 10%.

As to `O=C1CCN([C@@H]2O[C@H](CNC(=O)[C@H](Cc3c[nH]c4ccccc34)NC(=O)C[C@H]3O[C@H](CO)[C@H](O)[C@H](O)[C@H]3O)[C@@H](O)[C@H]2O)C(=O)N1`, the inhibition was determined as 53%.

`O=C(C[C@H]1O[C@H](CO)[C@H](O)[C@H](O)[C@H]1O)N[C@@H](Cc1c[nH]c2ccccc12)C(=O)NC[C@H]1O[C@@H](n2ccc(=O)[nH]c2=O)[C@H](O)[C@@H]1O`: the inhibition came out at 75%.

`O=C1CCN([C@@H]2O[C@H](CNC(=O)[C@H](Cc3cnc[nH]3)NC(=O)C[C@H]3O[C@H](CO)[C@H](O)[C@H](O)[C@H]3O)[C@@H](O)[C@H]2O)C(=O)N1` displayed an inhibition of 18%.

The compound `O=C(C[C@H]1O[C@H](CO)[C@H](O)[C@H](O)[C@H]1O)N[C@@H](Cc1cnc[nH]1)C(=O)NC[C@H]1O[C@@H](n2ccc(=O)[nH]c2=O)[C@H](O)[C@@H]1O` registered an inhibition of 79%.

`NC(=O)CC[C@H](NC(=O)C[C@H]1O[C@H](CO)[C@H](O)[C@H](O)[C@H]1O)C(=O)NC[C@H]1O[C@@H](N2CCC(=O)NC2=O)[C@H](O)[C@@H]1O`: the inhibition was less than 10%.

The target in another assay is T2, Galactofuranosyltransferase GlfT2 (Mycobacterium tuberculosis). Briefly: Inhibition of Mycobacterium tuberculosis GIFT2 at 2 mM at pH7.6 by spectrophotometric assay. The essentials:
as §1
In the case of `O=C1CCN([C@@H]2O[C@H](CNC(=O)[C@H](Cc3cnc[nH]3)NC(=O)C[C@H]3O[C@@H](CO)[C@H](O)[C@H]3O)[C@@H](O)[C@H]2O)C(=O)N1`, the inhibition is less than 10%.

With `O=C1CCN([C@@H]2O[C@H](CNC(=O)[C@H](Cc3cnc[nH]3)NC(=O)C[C@@H]3O[C@@H](CO)[C@H](O)[C@H]3O)[C@@H](O)[C@H]2O)C(=O)N1`, the inhibition is less than 10%.

For the compound `O=C(C[C@H]1O[C@@H](CO)[C@H](O)[C@H]1O)N[C@@H](Cc1c[nH]c2ccccc12)C(=O)NC[C@H]1O[C@@H](n2ccc(=O)[nH]c2=O)[C@H](O)[C@@H]1O`, the inhibition turned out to be 30%.

In the case of `O=C1CCN([C@@H]2O[C@H](CNC(=O)[C@H](Cc3c[nH]c4ccccc34)NC(=O)C[C@@H]3O[C@@H](CO)[C@H](O)[C@H]3O)[C@@H](O)[C@H]2O)C(=O)N1`, the inhibition is less than 10%.

With `O=C1CCN([C@@H]2O[C@H](CNC(=O)[C@H](Cc3c[nH]c4ccccc34)NC(=O)C[C@H]3O[C@@H](CO)[C@H](O)[C@H]3O)[C@@H](O)[C@H]2O)C(=O)N1`, the inhibition is less than 10%.

On to `O=C(C[C@H]1O[C@@H](CO)[C@H](O)[C@H]1O)N[C@@H](Cc1cnc[nH]1)C(=O)NC[C@H]1O[C@@H](n2ccc(=O)[nH]c2=O)[C@H](O)[C@@H]1O`, for which the inhibition stood at 37%.

`O=C(C[C@@H]1O[C@@H](CO)[C@H](O)[C@H]1O)N[C@@H](Cc1c[nH]c2ccccc12)C(=O)NC[C@H]1O[C@@H](n2ccc(=O)[nH]c2=O)[C@H](O)[C@@H]1O` yielded an inhibition of less than 10%.

Regarding `O=C(C[C@@H]1O[C@@H](CO)[C@H](O)[C@H]1O)N[C@@H](Cc1cnc[nH]1)C(=O)NC[C@H]1O[C@@H](n2ccc(=O)[nH]c2=O)[C@H](O)[C@@H]1O`, the inhibition was found to be 14%.
